Columns and labels:
CYP2C9 = CYP2C9 (Homo sapiens, UniProt P11712); assay: Inhibition of CYP2C9 in human liver microsomes at 0.4 uM; type: ADME, Microsome
Cytochrome P450 2D6 = Cytochrome P450 2D6 (Homo sapiens, UniProt P10635); assay: Inhibition of CYP2D6 in human liver microsomes; type: ADME, Microsome
CYP2D6 = CYP2D6 (Homo sapiens, UniProt P10635); assay: Inhibition of CYP2D6 in human liver microsomes at 0.4 uM; type: ADME, Microsome
Cytochrome P450 2C9 = Cytochrome P450 2C9 (Homo sapiens, UniProt P11712); assay: Inhibition of CYP2C9 in human liver microsomes; type: ADME, Microsome
Chain of Cytochrome P450 2C9 (P11712 whole entry): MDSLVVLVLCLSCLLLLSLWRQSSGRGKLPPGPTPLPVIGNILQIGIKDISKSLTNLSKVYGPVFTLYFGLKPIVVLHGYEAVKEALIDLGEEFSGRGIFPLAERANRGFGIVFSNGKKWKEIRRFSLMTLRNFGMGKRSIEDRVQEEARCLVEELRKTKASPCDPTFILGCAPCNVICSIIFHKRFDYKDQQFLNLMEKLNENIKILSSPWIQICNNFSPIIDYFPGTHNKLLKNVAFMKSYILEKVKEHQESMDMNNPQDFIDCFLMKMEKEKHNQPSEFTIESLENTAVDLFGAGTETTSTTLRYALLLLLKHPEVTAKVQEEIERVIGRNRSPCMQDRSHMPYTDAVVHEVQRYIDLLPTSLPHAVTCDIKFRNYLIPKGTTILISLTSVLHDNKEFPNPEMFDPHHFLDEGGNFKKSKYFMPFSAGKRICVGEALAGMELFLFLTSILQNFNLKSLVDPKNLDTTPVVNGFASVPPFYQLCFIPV

Cytochrome P450 2C19 = Cytochrome P450 2C19 (Homo sapiens, UniProt P33261); assay: Inhibition of CYP2C19 in human liver microsomes; type: ADME, Microsome
Chain of Cytochrome P450 2C19 (P33261 whole entry): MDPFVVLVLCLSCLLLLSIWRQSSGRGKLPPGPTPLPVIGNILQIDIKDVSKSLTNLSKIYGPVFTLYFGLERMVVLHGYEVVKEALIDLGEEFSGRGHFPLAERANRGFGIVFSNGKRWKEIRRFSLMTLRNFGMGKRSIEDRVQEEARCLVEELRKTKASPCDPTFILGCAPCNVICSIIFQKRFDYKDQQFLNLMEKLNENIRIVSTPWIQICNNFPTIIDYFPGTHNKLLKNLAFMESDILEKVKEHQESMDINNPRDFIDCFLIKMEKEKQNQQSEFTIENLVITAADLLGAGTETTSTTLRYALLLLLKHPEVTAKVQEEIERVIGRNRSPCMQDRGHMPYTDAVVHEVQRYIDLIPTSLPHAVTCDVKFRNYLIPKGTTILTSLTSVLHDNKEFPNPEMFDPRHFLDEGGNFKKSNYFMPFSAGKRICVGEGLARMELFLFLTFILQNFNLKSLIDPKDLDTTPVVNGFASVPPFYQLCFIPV

[1] = Selectivity ratio of IC50 for CYP1A2 in human liver microsomes to IC50 for CYP26A1 in human MCF7 cell microsomes
CYP1A2 = biological target: T1, CYP1A2 (Homo sapiens, UniProt P05177); assay: Inhibition of CYP1A2 in human liver microsomes at 0.4 uM; type: ADME, Microsome
T1 sequence (P05177 whole entry): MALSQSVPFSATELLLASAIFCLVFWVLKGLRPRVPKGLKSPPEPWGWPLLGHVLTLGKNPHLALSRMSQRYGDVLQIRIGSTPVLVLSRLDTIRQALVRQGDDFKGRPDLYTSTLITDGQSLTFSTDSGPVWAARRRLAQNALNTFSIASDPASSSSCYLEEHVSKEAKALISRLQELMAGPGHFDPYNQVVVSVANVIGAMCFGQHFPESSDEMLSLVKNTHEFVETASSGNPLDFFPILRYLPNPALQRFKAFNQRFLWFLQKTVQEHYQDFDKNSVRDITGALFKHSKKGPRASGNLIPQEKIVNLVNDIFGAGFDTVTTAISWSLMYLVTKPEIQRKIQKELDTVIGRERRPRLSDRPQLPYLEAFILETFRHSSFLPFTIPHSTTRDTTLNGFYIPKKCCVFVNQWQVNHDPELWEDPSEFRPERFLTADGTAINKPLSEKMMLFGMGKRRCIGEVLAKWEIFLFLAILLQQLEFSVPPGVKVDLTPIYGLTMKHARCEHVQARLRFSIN

CYP3A4 = CYP3A4 (Homo sapiens, UniProt P08684); assay: Inhibition of CYP3A4 in human liver microsomes at 0.4 uM; type: ADME, Microsome
Chain of CYP3A4 (P08684 whole entry): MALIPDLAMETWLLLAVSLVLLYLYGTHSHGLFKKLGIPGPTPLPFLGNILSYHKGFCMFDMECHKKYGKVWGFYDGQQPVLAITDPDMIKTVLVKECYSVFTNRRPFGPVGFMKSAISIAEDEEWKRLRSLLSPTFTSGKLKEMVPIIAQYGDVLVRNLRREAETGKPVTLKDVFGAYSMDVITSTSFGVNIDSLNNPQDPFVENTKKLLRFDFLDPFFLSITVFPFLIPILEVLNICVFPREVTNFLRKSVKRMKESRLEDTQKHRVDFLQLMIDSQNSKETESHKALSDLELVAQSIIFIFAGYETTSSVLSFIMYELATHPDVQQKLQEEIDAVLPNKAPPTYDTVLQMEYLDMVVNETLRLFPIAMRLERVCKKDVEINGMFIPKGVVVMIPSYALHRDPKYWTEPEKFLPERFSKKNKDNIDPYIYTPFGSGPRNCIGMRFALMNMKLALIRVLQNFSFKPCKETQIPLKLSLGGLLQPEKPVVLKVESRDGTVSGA

[2] = Selectivity ratio of IC50 for CYP3A4 in human liver microsomes to IC50 for CYP26A1 in human MCF7 cell microsomes
[3] = Selectivity ratio of IC50 for CYP2D6 in human liver microsomes to IC50 for CYP26A1 in human MCF7 cell microsomes
Cytochrome P450 1A2 = biological target: T2, Cytochrome P450 1A2 (Homo sapiens, UniProt P05177); assay: Inhibition of CYP1A2 in human liver microsomes; type: ADME, Microsome
T2 sequence (P05177 whole entry): T1 sequence (P05177 whole entry)

[4] = Selectivity ratio of IC50 for CYP2C9 in human liver microsomes to IC50 for CYP26A1 in human MCF7 cell microsomes
CYP2C19 = CYP2C19 (Homo sapiens, UniProt P33261); assay: Inhibition of CYP2C19 in human liver microsomes at 0.4 uM; type: ADME, Microsome
Chain of CYP2C19 (P33261 whole entry): as the sequence (P33261 whole entry) above

Cytochrome P450 26A1 = biological target: T3, Cytochrome P450 26A1 (Homo sapiens, UniProt O43174); assay: Inhibition of CYP26A1 in human MCF7 cell microsomes using [3H]ATRA as substrate after 1 hr by scintillation counter analysis; set-up: species or system Microsome
T3 sequence (O43174 whole entry): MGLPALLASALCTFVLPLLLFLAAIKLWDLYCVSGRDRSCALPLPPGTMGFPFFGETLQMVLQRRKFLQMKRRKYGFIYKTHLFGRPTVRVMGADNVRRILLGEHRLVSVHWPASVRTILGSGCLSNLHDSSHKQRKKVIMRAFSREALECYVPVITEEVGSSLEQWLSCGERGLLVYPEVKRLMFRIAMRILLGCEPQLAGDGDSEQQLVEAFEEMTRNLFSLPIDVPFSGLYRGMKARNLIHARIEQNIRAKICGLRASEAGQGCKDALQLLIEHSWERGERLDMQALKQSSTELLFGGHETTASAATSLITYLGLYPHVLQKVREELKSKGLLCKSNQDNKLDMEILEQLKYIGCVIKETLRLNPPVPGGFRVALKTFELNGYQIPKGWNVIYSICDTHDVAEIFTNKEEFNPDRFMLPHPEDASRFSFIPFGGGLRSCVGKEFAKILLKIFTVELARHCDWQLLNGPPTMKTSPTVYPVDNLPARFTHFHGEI
Outline: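 MCF-7 cells (RPMI 1640, 10% FCS, 2 mM L-glutamine, 37 °C, 5% CO₂) pretreated 24 h with 1 µM RA to induce CYP26; microsomes by differential centrifugation, activity normalised by cytochrome c reductase. 50 µg microsomal protein, 2 mM NADPH, 10 nM ATRA plus 0.1 µCi ³H-ATRA, pH 7.4 Tris/KCl/MgCl₂/BSA, inhibitor 1–1000 nM, 1 h 37 °C; acetonitrile quench, C18 HPLC, flow scintillation; inhibition from metabolite peak area fraction versus no-inhibitor control.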

Cytochrome P450 3A4 = Cytochrome P450 3A4 (Homo sapiens, UniProt P08684); assay: Inhibition of CYP3A4 in human liver microsomes; type: ADME, Microsome
Chain of Cytochrome P450 3A4 (P08684 whole entry): as the sequence (P08684 whole entry) above

Chain of CYP2C9 (P11712 whole entry): as the sequence (P11712 whole entry) above
Chain of CYP2D6 (P10635 whole entry): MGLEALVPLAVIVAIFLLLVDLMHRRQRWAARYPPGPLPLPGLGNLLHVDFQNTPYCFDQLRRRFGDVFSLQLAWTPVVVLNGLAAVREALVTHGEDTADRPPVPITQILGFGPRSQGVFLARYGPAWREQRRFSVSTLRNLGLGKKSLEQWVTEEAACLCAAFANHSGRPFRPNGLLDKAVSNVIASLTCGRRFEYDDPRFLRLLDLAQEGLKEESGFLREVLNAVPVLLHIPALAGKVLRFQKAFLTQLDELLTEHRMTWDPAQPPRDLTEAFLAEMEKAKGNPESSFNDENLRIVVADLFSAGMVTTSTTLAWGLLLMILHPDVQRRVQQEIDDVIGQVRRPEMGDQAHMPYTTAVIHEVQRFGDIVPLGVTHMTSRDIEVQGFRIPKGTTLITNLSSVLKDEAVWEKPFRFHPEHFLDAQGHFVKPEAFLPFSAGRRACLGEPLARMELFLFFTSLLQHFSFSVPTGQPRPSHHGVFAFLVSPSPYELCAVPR
Chain of Cytochrome P450 2D6 (P10635 whole entry): as above

`COC(=O)C(C)(C)C(c1ccc(Nc2ccccc2)cc1)n1cncn1` (stereo not drawn) gave an inhibition at 0.4 µM (CYP2C9) of 19%, an IC50 (Cytochrome P450 2D6) of 1300 nM and an inhibition at 0.4 µM (CYP2D6) of 13%. For the same compound, the IC50 (Cytochrome P450 2C9) was 9100 nM, the IC50 (Cytochrome P450 2C19) was 4200 nM and the “Ratio IC50” value [1] was >100. For the same compound, the inhibition at 0.4 µM (CYP1A2) was 10%, the inhibition at 0.4 µM (CYP3A4) was 47% and the “Ratio IC50” value [2] was 15. For the same compound, the “Ratio IC50” value [3] was >100, the IC50 (Cytochrome P450 1A2) was 8500 nM and the “Ratio IC50” value [4] was >100. It also gave an inhibition at 0.4 µM (CYP2C19) of 19%, an IC50 (Cytochrome P450 26A1) of 13 nM and an IC50 (Cytochrome P450 3A4) of 200 nM.
In the case of `COC(=O)C(C)(C)C(c1ccc(Nc2ccc(C(C)=O)cc2)cc1)n1cncn1` (stereo not drawn), the IC50 (Cytochrome P450 26A1) is reported as 95 nM.
In the case of `CC(C)(C(=O)O)C(c1ccc(Nc2ccccc2)cc1)n1ccnc1` (stereo not drawn), the IC50 (Cytochrome P450 26A1) is reported as > 1000 nM.
For `CC(C)(C(=O)O)C(c1ccc(Nc2ccc(C(=O)O)cc2)cc1)n1cncn1` (stereo not drawn), the IC50 (Cytochrome P450 26A1) was 85 nM.
With `CNC(=O)C(C)(C)C(c1ccc(Nc2ccccc2)cc1)n1ccnc1` (stereo not drawn) the IC50 (Cytochrome P450 26A1) was 200 nM.
Compound `CCNC(=O)C(C)(C)C(c1ccc(Nc2ccccc2)cc1)n1ccnc1` (stereo not drawn) has an IC50 (Cytochrome P450 26A1) of 250 nM.
For `CNC(=O)C(C)(C)C(c1ccc(Nc2ccc(OC)cc2)cc1)n1ccnc1` (stereo not drawn), the IC50 (Cytochrome P450 26A1) was > 1000 nM.
Compound `CNC(=O)C(C)(C)C(c1ccc(Nc2ccc(Cl)cc2)cc1)n1ccnc1` (stereo not drawn) has an IC50 (Cytochrome P450 26A1) of 1000 nM.
`CNC(=O)C(C)(C)C(c1ccc(Nc2ccccc2)cc1)n1cncn1` (stereo not drawn) showed an IC50 (Cytochrome P450 26A1) of 1000 nM.
Work on `C[C@H]([C@@H](c1ccc(Nc2nc3ccccc3s2)cc1)n1cncn1)N(C)C` yielded an inhibition at 0.4 µM (CYP2C9) of 3%, an inhibition at 0.4 µM (CYP2D6) of 27% and an inhibition at 0.4 µM (CYP1A2) of 6%. It also gave an inhibition at 0.4 µM (CYP3A4) of 83% and an inhibition at 0.4 µM (CYP2C19) of 17%.

— ChEMBL document CHEMBL2203049, “Novel retinoic acid 4-hydroxylase (CYP26) inhibitors based on a 3-(1H-imidazol- and triazol-1-yl)-2,2-dimethyl-3-(4-(phenylamino)phenyl)propyl scaffold” (Bioorg Med Chem, 2012)
